Data on six compounds can be found in ChEMBL document CHEMBL1949535, “Synthesis and preliminary antibacterial evaluation of Linezolid-like 1,2,4-oxadiazole derivatives” (2012).

Values after ≈ are worked out from the molar mass of the structure shown.

Holding throughout (type): functional
For assay [1], the system named is Streptococcus pyogenes. The assay is described as follows: Antibacterial activity against erythromycin-sensitive Streptococcus pyogenes 3 after 16 to 20 hrs by microbroth dilution method. The procedure, abridged:
(§1)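 CLSI broth microdilution in Mueller-Hinton broth. Compounds were dissolved in 100% DMSO and serially two-fold diluted to cover 0.12 to >256 mg/L. An equal volume of inoculum at 1 × 10⁶ CFU/mL was added, then plates were incubated at 35 °C for 16–20 h. MIC was the lowest concentration with no visible growth. DMSO and uninoculated-medium controls were run in parallel.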
(In general: Dilution methods test growth across graded concentrations, often in twofold steps.)

The next assay deals with Serratia marcescens. Put plainly: Antibacterial activity against Serratia marcescens Mel 522 after 16 to 20 hrs by microbroth dilution method. Summed up:
as §1

The subject of a further assay is Streptococcus pneumoniae. Put plainly: Antibacterial activity against Streptococcus pneumoniae PEN-1 after 16 to 20 hrs by microbroth dilution method. The settings on record: PEN I. Summed up: as §1
The subject of assay [2] is Streptococcus pyogenes. The assay is described as follows: Antibacterial activity against Streptococcus pyogenes ATCC 19615 after 16 to 20 hrs by microbroth dilution method. The procedure, abridged:
(§2)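 CLSI broth microdilution in Mueller-Hinton broth. Compound stocks in 100% DMSO, serially diluted two-fold to 0.12->256 mg/L. An equal volume of inoculum at 1 x 10⁶ CFU/mL was added to each well. Plates were incubated 16-20 h at 35 °C. MIC (mg/L) was taken as the lowest concentration with no visible growth. DMSO and uninoculated-medium controls were run in parallel.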

For assay [3], the system named is Staphylococcus aureus. The assay is described as follows: Antibacterial activity against methicillin-sensitive Staphylococcus aureus ATCC 25923 after 16 to 20 hrs by microbroth dilution method. The procedure, abridged: as §1
Assay [4] relates to Staphylococcus aureus. Put plainly: Antibacterial activity against methicillin-sensitive Staphylococcus aureus ATCC 29213 after 16 to 20 hrs by microbroth dilution method. Summed up: as §1
The test system of assay [5] is Streptococcus pyogenes. The assay is described as follows: Antibacterial activity against erythromycin-resistant Streptococcus pyogenes 24 after 16 to 20 hrs by microbroth dilution method. Summed up:
as §2

The test system of assay [6] is Staphylococcus aureus. Put plainly: Antibacterial activity against methicillin-resistant Staphylococcus aureus C530 after 16 to 20 hrs by microbroth dilution method. The procedure, abridged: as §2
The test system of assay [7] is Streptococcus pyogenes. The assay is described as follows: Antibacterial activity against erythromycin-resistant Streptococcus pyogenes 47 after 16 to 20 hrs by microbroth dilution method. The procedure, abridged:
as §2

The test system of assay [8] is Staphylococcus aureus. The assay is described as follows: Antibacterial activity against Staphylococcus aureus ATCC 43300 after 16 to 20 hrs by microbroth dilution method. Summed up: as §1
Assay [9] relates to Streptococcus pyogenes. The assay is described as follows: Antibacterial activity against erythromycin-sensitive Streptococcus pyogenes 9 after 16 to 20 hrs by microbroth dilution method. Summed up:
as §1

Assay [10] deals with Escherichia coli. Put plainly: Antibacterial activity against Escherichia coli ATCC 25922 after 16 to 20 hrs by microbroth dilution method. Summed up:
as §1

The test system of assay [11] is Streptococcus pyogenes. The assay is described as follows: Antibacterial activity against erythromycin-sensitive Streptococcus pyogenes 12 after 16 to 20 hrs by microbroth dilution method. The procedure, abridged: as §1
Assay [12] deals with Staphylococcus aureus. Put plainly: Antibacterial activity against methicillin-resistant glycopeptide-intermediate Staphylococcus aureus Mu50 after 16 to 20 hrs by microbroth dilution method. The procedure, abridged:
as §2

For assay [13], the system named is Streptococcus pyogenes. The assay is described as follows: Antibacterial activity against erythromycin-resistant Streptococcus pyogenes 6 after 16 to 20 hrs by microbroth dilution method. The procedure, abridged:
as §2

Assay [14] relates to Escherichia coli. The assay is described as follows: Antibacterial activity against Escherichia coli 3350 after 16 to 20 hrs by microbroth dilution method. The procedure, abridged: as §1
In assay [15] the test system is Streptococcus pyogenes. Put plainly: Antibacterial activity against compound-resistant Streptococcus pyogenes 47 after 16 to 20 hrs by microbroth dilution method. The procedure, abridged: as §2
Assay [16] deals with Streptococcus pyogenes. Put plainly: Antibacterial activity against compound-resistant Streptococcus pyogenes 24 after 16 to 20 hrs by microbroth dilution method. The procedure, abridged:
as §2

Turning to `NC(=O)c1noc(-c2ccc(N3CCOCC3)cc2)n1`, the MIC (commonly the smallest concentration in the dilution series that meets the test's criterion for growth inhibition) with Streptococcus pyogenes [1] was 128 µg/mL (≈ 467 µM); with Serratia marcescens it was 128 µg/mL (≈ 467 µM); against Streptococcus pneumoniae, 128 µg/mL (≈ 467 µM); against Streptococcus pyogenes [2], 128 µg/mL (≈ 467 µM); against Staphylococcus aureus [3], over 256 µg/mL; against Staphylococcus aureus [4], over 256 µg/mL. Moreover, the MIC is over 256 µg/mL in the assay on Streptococcus pyogenes [5]; over 256 µg/mL in the assay on Staphylococcus aureus [6]; over 256 µg/mL with Streptococcus pyogenes [7]; over 256 µg/mL against Staphylococcus aureus [8]; 128 µg/mL (≈ 467 µM) against Streptococcus pyogenes [9]; over 256 µg/mL in the assay on Escherichia coli [10]. The MIC was 128 µg/mL (≈ 467 µM) against Streptococcus pyogenes [11], over 256 µg/mL with Staphylococcus aureus [12], 128 µg/mL (≈ 467 µM) with Streptococcus pyogenes [13] and 128 µg/mL (≈ 467 µM) against Escherichia coli [14].

Take `CC[C@H]1OC(=O)[C@H](C)[C@@H](O[C@H]2C[C@@](C)(OC)[C@@H](O)[C@H](C)O2)[C@H](C)[C@@H](O[C@@H]2O[C@H](C)C[C@H](N(C)C)[C@H]2O)[C@](C)(O)C[C@@H](C)C(=O)[C@H](C)[C@@H](O)[C@]1(C)O` [ERYTHROMYCIN]: the MIC in the assay with Streptococcus pyogenes [15] and in the assay with Streptococcus pyogenes [16] was over 256 µg/mL each time.

For the compound `NC(=O)c1noc(-c2cc(F)c(N3CCOCC3)c(F)c2)n1`, the MIC in the assay with Streptococcus pyogenes [1] was over 256 µg/mL; in the assay on Serratia marcescens it was over 256 µg/mL; in the assay on Streptococcus pneumoniae, over 256 µg/mL; in the assay on Streptococcus pyogenes [2], 128 µg/mL (≈ 413 µM); against Staphylococcus aureus [3], over 256 µg/mL; against Staphylococcus aureus [4], over 256 µg/mL. The minimal inhibitory concentration (MIC) against Streptococcus pyogenes [5] was over 256 µg/mL; against Staphylococcus aureus [6], over 256 µg/mL; in the assay on Streptococcus pyogenes [7], 128 µg/mL (≈ 413 µM); against Staphylococcus aureus [8] it was over 256 µg/mL; with Streptococcus pyogenes [9], over 256 µg/mL; in the assay on Escherichia coli [10] it was 128 µg/mL (≈ 413 µM). The MIC was over 256 µg/mL in the assay with Streptococcus pyogenes [11], over 256 µg/mL in the assay with Staphylococcus aureus [12], 128 µg/mL (≈ 413 µM) in the assay with Streptococcus pyogenes [13] and 128 µg/mL (≈ 413 µM) in the assay with Escherichia coli [14].

On to `CC(=O)NCc1noc(-c2cc(F)c(N3CCOCC3)c(F)c2)n1`, for which the MIC was over 256 µg/mL against Streptococcus pyogenes [1]; over 256 µg/mL against Serratia marcescens; over 256 µg/mL in the assay with Streptococcus pneumoniae; 128 µg/mL (≈ 378 µM) against Streptococcus pyogenes [2]; over 256 µg/mL in the assay with Staphylococcus aureus [3]; over 256 µg/mL in the assay with Staphylococcus aureus [4]. Also, the MIC against Streptococcus pyogenes [5] was over 256 µg/mL; in the assay with Staphylococcus aureus [6], over 256 µg/mL; against Streptococcus pyogenes [7], 128 µg/mL (≈ 378 µM); in the assay with Staphylococcus aureus [8] it was over 256 µg/mL; against Streptococcus pyogenes [9] it was over 256 µg/mL; in the assay on Escherichia coli [10] it was 128 µg/mL (≈ 378 µM). Moreover, the MIC in the assay on Streptococcus pyogenes [11] was over 256 µg/mL; against Staphylococcus aureus [12], over 256 µg/mL; in the assay with Streptococcus pyogenes [13] it was 128 µg/mL (≈ 378 µM); in the assay with Escherichia coli [14] it was 128 µg/mL (≈ 378 µM).

For the compound `CC(=O)NCc1noc(-c2ccc(N3CCOCC3)c(F)c2)n1`, the MIC in the assay on Streptococcus pyogenes [1] was over 256 µg/mL; against Serratia marcescens it was over 256 µg/mL; in the assay with Streptococcus pneumoniae it was over 256 µg/mL; in the assay with Streptococcus pyogenes [2] it was 128 µg/mL (≈ 400 µM); with Staphylococcus aureus [3] it was over 256 µg/mL; against Staphylococcus aureus [4] it was over 256 µg/mL. For the same compound, the MIC against Streptococcus pyogenes [5] was 128 µg/mL (≈ 400 µM); with Staphylococcus aureus [6] it was over 256 µg/mL; against Streptococcus pyogenes [7] it was over 256 µg/mL; against Staphylococcus aureus [8], over 256 µg/mL; against Streptococcus pyogenes [9] it was over 256 µg/mL; against Escherichia coli [10], 128 µg/mL (≈ 400 µM). For the same compound, the MIC in the assay with Streptococcus pyogenes [11] is 128 µg/mL (≈ 400 µM); with Staphylococcus aureus [12] it was over 256 µg/mL; against Streptococcus pyogenes [13] it was 128 µg/mL (≈ 400 µM); in the assay on Escherichia coli [14], 128 µg/mL (≈ 400 µM).

Consider `NC(=O)c1noc(-c2c(F)c(F)c(N3CCOCC3)c(F)c2F)n1`, for which the minimum inhibitory concentration (MIC) in the assay on Streptococcus pyogenes [1], in the assay with Serratia marcescens, against Streptococcus pneumoniae, in the assay with Streptococcus pyogenes [2], against Staphylococcus aureus [3] and against Staphylococcus aureus [4] was over 256 µg/mL in each case. Besides, the MIC was over 256 µg/mL against Streptococcus pyogenes [5]; over 256 µg/mL against Staphylococcus aureus [6]; over 256 µg/mL in the assay on Streptococcus pyogenes [7]; over 256 µg/mL in the assay on Staphylococcus aureus [8]; over 256 µg/mL in the assay with Streptococcus pyogenes [9]; 128 µg/mL (≈ 370 µM) in the assay on Escherichia coli [10]. The minimum inhibitory concentration (MIC) in the assay with Streptococcus pyogenes [11], in the assay with Staphylococcus aureus [12], against Streptococcus pyogenes [13] and in the assay with Escherichia coli [14] was over 256 µg/mL throughout.
